# According to ChEMBL document CHEMBL1127290, “1-(2,5-Dimethoxy-4-(trifluoromethyl)phenyl)-2-aminopropane: a potent serotonin 5-HT2A/2C agonist” (J Med Chem, 1994):
# Experiments:
# [1] = target: 5-hydroxytryptamine receptor 2A (Mus musculus) (UniProt P35363); assay: Percent of maximum stimulation of phosphatidylinositol turnover at cloned 5-hydroxytryptamine 2A receptor in 3T3 cells; assay type: functional, cell-based; conditions: NIH3T3
# [2] = target: T1, 5-hydroxytryptamine receptor 2C (Mus musculus) (UniProt P34968); assay: Percent of maximum stimulation of phosphatidylinositol turnover at cloned 5-hydroxytryptamine 2C receptor in A9 cells; assay type: functional, cell-based
# T1 sequence (whole entry): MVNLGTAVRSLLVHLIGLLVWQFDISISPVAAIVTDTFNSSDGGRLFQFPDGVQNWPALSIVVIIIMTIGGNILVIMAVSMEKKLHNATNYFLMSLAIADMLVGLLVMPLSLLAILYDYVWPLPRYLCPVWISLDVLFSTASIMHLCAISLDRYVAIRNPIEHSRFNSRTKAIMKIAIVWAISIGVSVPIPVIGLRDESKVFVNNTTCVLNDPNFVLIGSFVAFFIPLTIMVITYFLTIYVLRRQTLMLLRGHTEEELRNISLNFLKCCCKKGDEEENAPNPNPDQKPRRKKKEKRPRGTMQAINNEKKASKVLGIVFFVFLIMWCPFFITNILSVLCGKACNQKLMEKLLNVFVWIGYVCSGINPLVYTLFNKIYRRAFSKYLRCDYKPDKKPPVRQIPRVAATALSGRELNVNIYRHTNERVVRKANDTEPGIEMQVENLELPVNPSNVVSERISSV
# Outline: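 A9 cells expressing cloned 5-HT2C receptor, labelled 18 h with 1 μCi/mL [3H]inositol in inositol-free DMEM with dialysed serum. Compounds given 60 min with 10 mM LiCl in Krebs bicarbonate buffer, then [3H]inositol monophosphate accumulation measured. Expressed as % of the 5-HT (10^-5 M) maximum minus control. Vmax by nonlinear regression. Triplicates in three experiments, mean ± SE.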
# Sequence of 5-hydroxytryptamine receptor 2A (Mus musculus) (P35363 whole entry): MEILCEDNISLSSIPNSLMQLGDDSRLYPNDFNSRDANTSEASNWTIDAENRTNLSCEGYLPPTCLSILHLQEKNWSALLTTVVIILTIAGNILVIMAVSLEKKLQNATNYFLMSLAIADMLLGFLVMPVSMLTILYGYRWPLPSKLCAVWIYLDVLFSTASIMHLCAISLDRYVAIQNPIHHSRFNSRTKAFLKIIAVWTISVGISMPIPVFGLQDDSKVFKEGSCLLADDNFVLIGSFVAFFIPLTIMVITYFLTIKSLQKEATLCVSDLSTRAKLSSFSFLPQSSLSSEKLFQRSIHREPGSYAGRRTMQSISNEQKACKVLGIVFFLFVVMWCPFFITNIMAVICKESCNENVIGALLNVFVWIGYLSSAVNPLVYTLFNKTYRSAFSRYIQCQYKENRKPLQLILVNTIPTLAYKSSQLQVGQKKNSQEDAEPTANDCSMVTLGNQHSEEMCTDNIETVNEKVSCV
Structure (SMILES),K aff [1],K aff [2]
COc1cc(C(F)(F)F)c(OC)cc1CC(C)N (stereo unspecified),86 nM,43 nM
COc1cc(CC(C)N)c(OC)cc1I (stereo unspecified),119 nM,43 nM
COc1cc(C(F)(F)F)c(OC)cc1CCN,165 nM,32 nM
